Legend:
Rattus norvegicus [1] = test: Maximum change in mean aortic blood pressure in conscious renal 2-kidney/1-clip goldblatt hypertensive rat at a dose 3 mg/kg administered orally at 6 h; 4 animals tested; format: functional, Artery; conditions: route oral
Rattus norvegicus [2] = test: Mean aortic base line blood pressure in conscious renal 2-kidney/1-clip goldblatt hypertensive rat at a dose 3 mg/kg administered orally; format: functional, Artery; conditions: route oral
Method in brief: (§1)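 Male Sprague–Dawley rats, 4 weeks old, given a silver clip (0.2-mm gap) on the left renal artery with the other kidney intact. Hypertension developed over 4–8 weeks, then rats (280–320 g) were aortic-cannulated; only those with mean pressure >160 mmHg were used. Oral dosing. One-minute running averages were logged every 30 min. Results are mean ± 1 SEM, from 3–5 rats.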

Rattus norvegicus [3] = test: Maximum change in mean aortic blood pressure in conscious renal 2-kidney/1-clip goldblatt hypertensive rat at a dose 30 mg/kg administered orally at 8h; 4 animals tested; format: functional, Artery; conditions: route oral; method in brief: as §1
[4] = target: T1, Angiotensin-converting enzyme (Rattus norvegicus, UniProt P47820); test: Inhibition of rat Angiotensin I converting enzyme (ACE), using Hip-Gly-Gly as synthetic substrate.
T1 sequence (P47820 whole entry): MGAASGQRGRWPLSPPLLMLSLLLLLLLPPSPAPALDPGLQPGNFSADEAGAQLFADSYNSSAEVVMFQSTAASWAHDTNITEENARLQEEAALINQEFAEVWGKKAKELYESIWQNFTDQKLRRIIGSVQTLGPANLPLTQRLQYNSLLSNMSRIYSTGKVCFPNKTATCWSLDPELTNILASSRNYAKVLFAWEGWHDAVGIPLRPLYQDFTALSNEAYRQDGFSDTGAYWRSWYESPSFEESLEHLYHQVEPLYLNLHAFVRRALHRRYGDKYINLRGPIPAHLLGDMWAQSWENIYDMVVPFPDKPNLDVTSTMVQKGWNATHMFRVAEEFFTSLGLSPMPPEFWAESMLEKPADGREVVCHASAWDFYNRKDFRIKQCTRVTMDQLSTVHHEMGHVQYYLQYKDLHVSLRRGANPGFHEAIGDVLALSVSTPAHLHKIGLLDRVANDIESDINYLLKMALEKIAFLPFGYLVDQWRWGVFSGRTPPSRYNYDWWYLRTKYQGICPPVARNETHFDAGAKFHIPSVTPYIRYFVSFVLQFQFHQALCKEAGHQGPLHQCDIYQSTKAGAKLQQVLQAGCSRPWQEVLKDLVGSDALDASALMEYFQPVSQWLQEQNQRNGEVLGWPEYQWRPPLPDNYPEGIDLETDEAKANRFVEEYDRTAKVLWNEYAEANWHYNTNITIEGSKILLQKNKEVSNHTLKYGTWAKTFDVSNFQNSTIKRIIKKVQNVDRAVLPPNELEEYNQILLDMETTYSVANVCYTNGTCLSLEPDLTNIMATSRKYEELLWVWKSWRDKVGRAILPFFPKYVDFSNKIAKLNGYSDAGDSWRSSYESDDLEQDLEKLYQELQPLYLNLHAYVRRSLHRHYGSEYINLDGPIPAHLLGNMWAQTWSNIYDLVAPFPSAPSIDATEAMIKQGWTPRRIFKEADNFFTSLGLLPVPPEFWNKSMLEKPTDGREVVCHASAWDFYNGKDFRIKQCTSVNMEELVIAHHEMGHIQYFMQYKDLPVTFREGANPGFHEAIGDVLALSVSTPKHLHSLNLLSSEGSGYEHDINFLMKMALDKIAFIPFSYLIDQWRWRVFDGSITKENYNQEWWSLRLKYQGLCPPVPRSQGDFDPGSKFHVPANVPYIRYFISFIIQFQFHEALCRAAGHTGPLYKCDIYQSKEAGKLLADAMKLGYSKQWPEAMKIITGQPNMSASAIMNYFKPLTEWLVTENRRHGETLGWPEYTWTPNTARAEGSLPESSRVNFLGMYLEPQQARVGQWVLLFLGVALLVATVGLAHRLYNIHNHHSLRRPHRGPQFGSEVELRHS
Method in brief: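 Radioassay of converting-enzyme activity with Hip-Gly-Gly as substrate; compounds dissolved at 2–5 mg/mL in Me2SO, then diluted to test concentrations in pH 8 buffer (0.05 M Hepes, 0.1 M NaCl, 0.6 M Na2SO4).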

Rattus norvegicus [5] = test: Mean aortic base line blood pressure in conscious renal 2-kidney/1-clip goldblatt hypertensive rat at a dose 30 mg/kg administered orally; format: functional, Artery; conditions: route oral
Rattus norvegicus [6] = test: Mean aortic base line blood pressure in conscious renal 2-kidney/1-clip goldblatt hypertensive rat at a dose 0.3 mg/kg administered orally; format: functional, Artery; conditions: route oral
Rattus norvegicus [7] = test: Mean aortic base line blood pressure in conscious renal 2-kidney/1-clip goldblatt hypertensive rat at a dose 0.1 mg/kg administered orally; format: functional, Artery; conditions: route oral; method in brief: as §1
Rattus norvegicus [8] = test: Mean aortic base line blood pressure in conscious renal 2-kidney/1-clip goldblatt hypertensive rat at a dose 10 mg/kg administered orally; format: functional, Artery; conditions: route oral; method in brief: as §1
Rattus norvegicus [9] = test: Maximum change in mean aortic blood pressure in conscious renal 2-kidney/1-clip goldblatt hypertensive rat at a dose 1.0 mg/kg administered orally at 3 hr; 4 animals tested; format: functional, Artery; conditions: route oral; method in brief: as §1
Rattus norvegicus [10] = test: Maximum change in mean aortic blood pressure in conscious renal 2-kidney/1-clip goldblatt hypertensive rat at a dose 30 mg/kg administered orally at 6 h; 4 animals tested; format: functional, Artery; conditions: route oral
Rattus norvegicus [11] = test: Mean aortic base line blood pressure in conscious renal 2-kidney/1-clip goldblatt hypertensive rat at a dose 1.0 mg/kg administered orally; format: functional, Artery; conditions: route oral; method in brief: as §1
Rattus norvegicus [12] = test: Maximum change in mean aortic blood pressure in conscious renal 2-kidney/1-clip goldblatt hypertensive rat at a dose 0.3 mg/kg administered orally at 5h; 4 animals tested; format: functional, Artery; conditions: route oral; method in brief: as §1
Rattus norvegicus [13] = test: Maximum change in mean aortic blood pressure in conscious renal 2-kidney/1-clip goldblatt hypertensive rat at a dose 0.1 mg/kg administered orally at 10h; 4 animals tested; format: functional, Artery; conditions: route oral; method in brief: as §1
Rattus norvegicus [14] = test: Mean aortic base line blood pressure in conscious renal 2-kidney/1-clip goldblatt hypertensive rat at a dose 3.0 mg/kg administered orally; format: functional, Artery; conditions: route oral
Rattus norvegicus [15] = test: Maximum change in mean aortic blood pressure in conscious renal 2-kidney/1-clip goldblatt hypertensive rat at a dose 3.0 mg/kg administered orally at 5h; 4 animals tested; format: functional, Artery; conditions: route oral; method in brief: as §1
Rattus norvegicus [16] = test: Maximum change in mean aortic blood pressure in conscious renal 2-kidney/1-clip goldblatt hypertensive rat at a dose 0.3 mg/kg administered orally at 8h; 4 animals tested; format: functional, Artery; conditions: route oral; method in brief: as §1
Rattus norvegicus [17] = test: Maximum change in mean aortic blood pressure in conscious renal 2-kidney/1-clip goldblatt hypertensive rat at a dose 30 mg/kg administered orally at 10h; 4 animals tested; format: functional, Artery; conditions: route oral; method in brief: as §1
Rattus norvegicus [18] = test: Maximum change in mean aortic blood pressure in conscious renal 2-kidney/1-clip goldblatt hypertensive rat at a dose 1.0 mg/kg administered orally at 5h; 4 animals tested; format: functional, Artery; conditions: route oral; method in brief: as §1
Rattus norvegicus [19] = test: Maximum change in mean aortic blood pressure in conscious renal 2-kidney/1-clip goldblatt hypertensive rat at a dose 30 mg/kg administered orally at 5h; 4 animals tested; format: functional, Artery; conditions: route oral; method in brief: as §1
Rattus norvegicus [20] = test: Maximum change in mean aortic blood pressure in conscious renal 2-kidney/1-clip goldblatt hypertensive rat at a dose 3 mg/kg administered orally at 5h; 4 animals tested; format: functional, Artery; conditions: route oral; method in brief: as §1
Rattus norvegicus [21] = test: Maximum change in mean aortic blood pressure in conscious renal 2-kidney/1-clip goldblatt hypertensive rat at a dose 1.0 mg/kg administered orally at 8h; 4 animals tested; format: functional, Artery; conditions: route oral; method in brief: as §1
Rattus norvegicus [22] = test: Maximum change in mean aortic blood pressure in conscious renal 2-kidney/1-clip goldblatt hypertensive rat at a dose 10 mg/kg administered orally at 4 hr; 4 animals tested; format: functional, Artery; conditions: route oral; method in brief: as §1
Rattus norvegicus [23] = test: Maximum change in mean aortic blood pressure in conscious renal 2-kidney/1-clip goldblatt hypertensive rat at a dose 30 mg/kg administered orally at 8h; 3 animals tested; format: functional, Artery; conditions: route oral
Method in brief: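 Male Sprague–Dawley rats made hypertensive at 4 weeks old by silver clip (0.2-mm gap) on left renal artery, contralateral kidney intact; 4–8 weeks development, cannulated (280–320 g), only mean aortic pressure >160 mmHg used. Oral dosing; 1-min running-average aortic pressure and heart rate logged every 30 min; maximum change from base line, mean ± SEM.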

Question: `CCOC(=O)C(CCc1ccccc1)NC(C)C(=O)N1[C@H](C(=O)O)C[C@@H]2CCCC[C@@H]21.Cl` (stereo in doubt; 17a) was tested. Which “Mean aortic blood pressure” value (Rattus norvegicus [1]) did it give?
Answer: -87 mmHg

Question: And the “Mean aortic blood pressure” value (Rattus norvegicus [2])?
Answer: 199 mmHg

Question: How did the “Mean aortic blood pressure” value (Rattus norvegicus [3]) turn out when `O=C(NC(Cc1ccccc1)C(=O)CCC(=O)N1C(C(=O)O)CC2CCCCC21)c1ccccc1` (centres undefined) was run?
Answer: -27 mmHg

Question: And the IC50 [4]?
Answer: 11 nM

Question: What about the “Mean aortic blood pressure” value (Rattus norvegicus [5]) of the same molecule?
Answer: 169 mmHg

Question: For `CCOC(=O)C(CCc1ccccc1)NC(C)C(=O)N1[C@H](C(=O)O)C[C@@H]2CCCC[C@@H]21.Cl` (stereo in doubt; 11a), which “Mean aortic blood pressure” value (Rattus norvegicus [6]) is on record?
Answer: 191 mmHg

Question: And the “Mean aortic blood pressure” value (Rattus norvegicus [7])?
Answer: 185 mmHg

Question: And the “Mean aortic blood pressure” value (Rattus norvegicus [8])?
Answer: 197 mmHg

Question: What about the “Mean aortic blood pressure” value (Rattus norvegicus [9]) of the same molecule?
Answer: -72 mmHg

Question: And the “Mean aortic blood pressure” value (Rattus norvegicus [10])?
Answer: -102 mmHg

Question: And the “Mean aortic blood pressure” value (Rattus norvegicus [11])?
Answer: 190 mmHg

Question: And the “Mean aortic blood pressure” value (Rattus norvegicus [12])?
Answer: -73 mmHg

Question: And the “Mean aortic blood pressure” value (Rattus norvegicus [13])?
Answer: -52 mmHg

Question: And the “Mean aortic blood pressure” value (Rattus norvegicus [5])?
Answer: 185 mmHg

Question: Which “Mean aortic blood pressure” value (Rattus norvegicus [6]) does the source give for `CC(CS)C(=O)N1[C@H](C(=O)O)C[C@@H]2CCCC[C@@H]21` (stereo in doubt; 9c) here?
Answer: 185 mmHg

Question: And the “Mean aortic blood pressure” value (Rattus norvegicus [7])?
Answer: 184 mmHg

Question: And the “Mean aortic blood pressure” value (Rattus norvegicus [14])?
Answer: 190 mmHg

Question: What about the “Mean aortic blood pressure” value (Rattus norvegicus [15]) of the same molecule?
Answer: -81 mmHg

Question: What about the “Mean aortic blood pressure” value (Rattus norvegicus [11]) of the same molecule?
Answer: 178 mmHg

Question: And the “Mean aortic blood pressure” value (Rattus norvegicus [16])?
Answer: -19 mmHg

Question: And the “Mean aortic blood pressure” value (Rattus norvegicus [17])?
Answer: -115 mmHg

Question: And the IC50 [4]?
Answer: 7.7 nM

Question: What about the “Mean aortic blood pressure” value (Rattus norvegicus [18]) of the same molecule?
Answer: -72 mmHg

Question: What about the “Mean aortic blood pressure” value (Rattus norvegicus [5]; 30 mg/kg) of the same molecule?
Answer: 197 mmHg

Question: With `C[C@H](N[C@@H](CCc1ccccc1)C(=O)O)C(=O)N1[C@H](C(=O)O)C[C@@H]2CCCC[C@@H]21` as the molecule, how does the “Mean aortic blood pressure” value (Rattus norvegicus [19]) read?
Answer: -104 mmHg

Question: What about the “Mean aortic blood pressure” value (Rattus norvegicus [5]) of the same molecule?
Answer: 198 mmHg

Question: For `CC(=O)SCC(C)C(=O)N1[C@H](C(=O)O)C[C@@H]2CCCC[C@@H]21` (stereo in doubt; 9a), which IC50 [4] is on record?
Answer: 160 nM

Question: `CC(=O)SCCC(=O)N1[C@H](C(=O)O)C[C@@H]2CCCC[C@@H]21` (stereo in doubt; 8c) was tested. Which IC50 [4] did it give?
Answer: 480 nM

Question: `CC(=O)SCC(C)C(=O)N1C(=O)C2CCCCC2C1C(=O)O` (centres undefined) was tested. Which IC50 [4] did it give?
Answer: 300 nM

Question: Which results are given for `CCOC(=O)[C@H](CCc1ccccc1)N[C@@H](C)C(=O)N1CCC[C@H]1C(=O)O`?
Answer: Mean aortic blood pressure (Rattus norvegicus [20]): -56 mmHg; Mean aortic blood pressure (Rattus norvegicus [6]): 201 mmHg; Mean aortic blood pressure (Rattus norvegicus [14]): 200 mmHg; Mean aortic blood pressure (Rattus norvegicus [8]): 199 mmHg; Mean aortic blood pressure (Rattus norvegicus [21]): -24 mmHg; Mean aortic blood pressure (Rattus norvegicus [22]): -56 mmHg; Mean aortic blood pressure (Rattus norvegicus [11]): 175 mmHg; Mean aortic blood pressure (Rattus norvegicus [12]): -39 mmHg

Question: How did the IC50 [4] turn out when `O=C(O)[C@@H]1CCCN1C(=O)CCS` was run?
Answer: 820 nM

Question: What does the source list for `C1CCC(NC2CCCCC2)CC1.CC(CS)C(=O)N1C(=O)C2CCCCC2C1C(=O)O` (centres undefined)?
Answer: Mean aortic blood pressure (Rattus norvegicus [23]): -100 mmHg; Mean aortic blood pressure (Rattus norvegicus [5]): 192 mmHg

Question: With `O=C1SCCC(=O)N2C1CC1CCCCC12` (centres undefined) as the molecule, how does the IC50 [4] read?
Answer: 7 nM

Question: With `C1CCC(NC2CCCCC2)CC1.O=C(O)C1C2CCCCC2C(=O)N1C(=O)CCS` (centres undefined) as the molecule, how does the “Mean aortic blood pressure” value (Rattus norvegicus [23]) read?
Answer: -57 mmHg

Question: And the “Mean aortic blood pressure” value (Rattus norvegicus [5])?
Answer: 205 mmHg

Question: How did the IC50 [4] turn out when `CCOC(=O)C(CCc1ccccc1)NC(C)C(=O)N1C(=O)CCC1C(=O)O` (centres undefined) was run?
Answer: 63 nM
